Reference: PMC11223151 (ACS Omega, 2024)
Values after ≈ are worked out from the molar mass of the structure shown.

What was measured:
Type in all cases: cell-based
[1] = test system: human lymphocytes; assay: Comet assay
In short: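 Freshly isolated human lymphocytes from fresh blood were exposed to test compound at 40–0.078 μg/mL. Controls were 20% DMSO (positive) and normal saline (negative). Cells in low-melting agarose went onto slides precoated with normal-melting agarose, then cold lysis overnight, alkaline unwinding at pH >13, and electrophoresis for 30 min at 300 mA, 24 V. Slides were neutralised at pH 7.5 and ethidium bromide-stained. Tail length and head diameter were scored by fluorescence microscopy, damage index by formula, reported as mean ± SD of 3–5 experiments.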

[2] = test system: Vero cell line; assay: MTT assay, cytotoxicity on Vero; conditions: Chlorocebus sabaeus, 48 h, read-out: IC50 Vero cell line
[3] = test system: MCF-7 cell line; assay: MTT assay, anticancer activity on MCF-7 cell line; conditions: Homo sapiens, MCF7, 48 h

C[S+](C)[O-] [20% DMSO, Dimethyl sulfoxide]
damage index ([1]; positive control, 20%): 45 | fragmentation % ([1]; positive control, 20%): 100% | genetic damage index ([1]; positive control, 20%): 1.8

COc1cc(/C=C/C(=O)CC(=O)/C=C/c2ccc(O)c(OC)c2)ccc1O [curcumin]
damage index ([1]; 0.078 μg/mL): 0 | fragmentation % ([1]; 0.078 μg/mL): 0% | genetic damage index ([1]; 0.078 μg/mL): 0 | mean tail length n = 25 ([1]; 0.078 μg/mL): 0.36 ± 0.47 | damage index ([1]; 0.156 μg/mL): 0 | fragmentation % ([1]; 0.156 μg/mL): 0% | genetic damage index ([1]; 0.156 μg/mL): 0 | mean tail length n = 25 ([1]; 0.156 μg/mL): 0.46 ± 0.38 | damage index ([1]; 0.3125 μg/mL): 0 | fragmentation % ([1]; 0.3125 μg/mL): 0% | genetic damage index ([1]; 0.3125 μg/mL): 0 | mean tail length n = 25 ([1]; 0.3125 μg/mL): 0.57 ± 0.22 | damage index ([1]; 0.625 μg/mL): 0 | fragmentation % ([1]; 0.625 μg/mL): 0% | genetic damage index ([1]; 0.625 μg/mL): 0 | mean tail length n = 25 ([1]; 0.625 μg/mL): 0.54 ± 0.28 | damage index ([1]; 1.25 μg/mL): 0 | fragmentation % ([1]; 1.25 μg/mL): 0% | genetic damage index ([1]; 1.25 μg/mL): 0 | mean tail length n = 25 ([1]; 1.25 μg/mL): 0.68 ± 0.35 | damage index ([1]; 2.5 μg/mL): 0 | fragmentation % ([1]; 2.5 μg/mL): 0% | genetic damage index ([1]; 2.5 μg/mL): 0 | mean tail length n = 25 ([1]; 2.5 μg/mL): 0.68 ± 0.74 | damage index ([1]; 5 μg/mL): 0 | fragmentation % ([1]; 5 μg/mL): 0% | genetic damage index ([1]; 5 μg/mL): 0 | mean tail length n = 25 ([1]; 5 μg/mL): 1.14 ± 0.72 | damage index ([1]; 10 μg/mL): 1 | fragmentation % ([1]; 10 μg/mL): 4% | genetic damage index ([1]; 10 μg/mL): 0.04 | mean tail length n = 25 ([1]; 10 μg/mL): 1.28 ± 0.28 | damage index ([1]; 20 μg/mL): 2 | fragmentation % ([1]; 20 μg/mL): 8% | genetic damage index ([1]; 20 μg/mL): 0.08 | mean tail length n = 25 ([1]; 20 μg/mL): 1.31 ± 0.74 | damage index ([1]; 40 μg/mL): 3 | fragmentation % ([1]; 40 μg/mL): 12% | genetic damage index ([1]; 40 μg/mL): 0.12 | mean tail length n = 25 ([1]; 40 μg/mL): 1.86 ± 0.73 | IC50 [2]: 23.2 mg/L (≈ 63 µM) | IC50 ([3]; read-out: IC50 MCF7 cell line): 11.5 mg/L (≈ 31.1 µM) | inhibition at 40 µg/mL ([3]; read-out: percentage inhibition against MCF7 cell line): 64%
